Values after ≈ are worked out from the molar mass of the structure shown. Active and inactive are the calls of the source. No cut-off for these calls is given here.

For data set [1], the system named is Bacillus subtilis. The data set is described as follows: Inhibition of RNA synthesis in Bacillus subtilis BD54 at 5 X MIC by [5-3H]uridine incorporation assay. Format: functional. In short, it runs like this: (§1)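 Precursors were [methyl-3H]thymidine (DNA), [5-3H]uridine (RNA), L-[4,5-3H]leucine (protein) and N-acetyl-D-[1-3H]glucosamine (cell wall). Samples taken over time, precipitated with equal volume of ice-cold 20% TCA, filtered on glass fibre, and counted. cpm plotted against time.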

Data set [2] concerns Bacillus subtilis. The experiment in a line: Inhibition of DNA synthesis in Bacillus subtilis BD54 at 5 X MIC by [3H]thymidine incorporation assay. Type of data set: functional, organism-based. The essentials: as §1
Background: Dividing cells build labelled thymidine or BrdU into new DNA.

Data set [3] has as its system Bacillus subtilis. The data set is described as follows: Inhibition of cell wall synthesis in Bacillus subtilis BD54 at 5 X MIC by N-acetyl-D-[1-3H] glucosamine incorporation assay. Type of data set: functional. In short, it runs like this: as §1
The test system of data set [4] is Bacillus subtilis. The experiment in a line: Inhibition of protein synthesis in Bacillus subtilis BD54 at 5 X MIC by L-[4,5-3H]leucine incorporation assay. Type of data set: functional, organism-based. The essentials: as §1
The subject of data set [5] is Bacillus anthracis. The data set is described as follows: Antimicrobial activity against Bacillus anthracis Sterne vegetative cells by broth microdilution method. Format: functional.
The subject of data set [6] is Enterococcus faecium. The data set is described as follows: Antimicrobial activity against vancomycin-resistant Enterococcus faecium B42762 by broth microdilution method. Type of data set: functional.
For data set [7], the system named is Staphylococcus aureus. The experiment in a line: Antimicrobial activity against methicillin-resistant Staphylococcus aureus 1094 by broth microdilution method. Format: functional. In general terms: Broth dilution looks for growth in wells or tubes with falling amounts of substance.
The subject of data set [8] is Enterococcus faecalis. The experiment in a line: Antimicrobial activity against Enterococcus faecalis 29212 clinical isolate by broth microdilution method. Type of data set: functional.
In data set [9] the test system is Bacillus anthracis. The data set is described as follows: microbe, parasite or virus in culture. The settings on record: Ames.
Data set [10] concerns Mycolicibacterium smegmatis. The data set is described as follows: Antimicrobial activity against Mycobacterium smegmatis 19420 by broth microdilution method. Type of data set: functional. The essentials: (§2)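 Broth microdilution. Log-phase cultures (5 × 10^5 CFU/ml) seeded in 96-well plates with compound from 0 to 20 µM or 1% DMSO control. Incubated at 37°C for 16 to 20 h. Growth read as absorbance at 600 nm.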

Data set [11] has as its system Bacillus licheniformis. The experiment in a line: Antimicrobial activity against Bacillus licheniformis clinical isolate by broth microdilution method. Format: functional.
The test system of data set [12] is Staphylococcus aureus. The data set is described as follows: Antimicrobial activity against Staphylococcus aureus ATCC 25923 by broth microdilution method. Type of data set: functional. In short, it runs like this: as §2
Data set [13] relates to Burkholderia mallei. The experiment in a line: Antimicrobial activity against Burkholderia mallei ATCC 23344 by broth microdilution method. Type of data set: functional.
Data set [14] has as its system Staphylococcus aureus. The data set is described as follows: Antimicrobial activity against methicillin-resistant Staphylococcus aureus clinical isolate by broth microdilution method. Type of data set: functional.
The test system of data set [15] is Yersinia pestis. The data set is described as follows: Antimicrobial activity against Yersinia pestis by broth microdilution method. Format: functional.
The subject of data set [16] is Burkholderia cepacia. The data set is described as follows: Antimicrobial activity against Burkholderia cepacia clinical isolate by broth microdilution method. Type of data set: functional. The essentials: as §2
In data set [17] the test system is Escherichia coli. The experiment in a line: Antimicrobial activity against Escherichia coli J53 clinical isolate by broth microdilution method. Type of data set: functional.
Data set [18] deals with Bacillus anthracis. The data set is described as follows: Antimicrobial activity against Bacillus anthracis Sterne spores by broth microdilution method. Format: functional.
Data set [19] has as its system Enterococcus faecalis. The experiment in a line: Antimicrobial activity against vancomycin-resistant Enterococcus faecalis ATCC 51575 by broth microdilution method. Type of data set: functional.
In data set [20] the test system is Klebsiella pneumoniae. The data set is described as follows: Antimicrobial activity against Klebsiella pneumoniae 5657 by broth microdilution method. Format: functional. In short, it runs like this:
as §2

In data set [21] the test system is Brevibacillus brevis. The data set is described as follows: Antimicrobial activity against Bacillus brevis clinical isolate by broth microdilution method. Type of data set: functional. The essentials:
as §2

Data set [22] has as its system Bacillus anthracis. The experiment in a line: Antimicrobial activity against Bacillus anthracis Vollum clinical isolate by broth microdilution method. Format: functional.
The test system of data set [23] is Enterococcus faecalis. The data set is described as follows: Antimicrobial activity against Enterococcus faecalis clinical isolate by broth microdilution method. Format: functional. The essentials:
as §2

Data set [24] deals with HeLa. The data set is described as follows: Effect on cell membrane integrity in human HeLa cells assessed as lactate dehydrogenase release at 32 times MIC against Staphylococcus aureus by CytoTox ONE homogenous membrane integrity assay. Format: cell-based. In short, it runs like this:
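Confluent HeLa cells in DMEM treated for 1 h with a range of compound concentrations, 1% DMSO final. […] LDH activity in the supernatant measured by a membrane-integrity kit.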

Data set [25] deals with Mycolicibacterium smegmatis. The experiment in a line: Antimicrobial activity against Mycobacterium smegmatis 35798 by broth microdilution method. Format: functional. In short, it runs like this: as §2
For data set [26], the system named is Burkholderia pseudomallei. The data set is described as follows: Antimicrobial activity against Burkholderia pseudomallei DD503 by broth microdilution method. Type of data set: functional.
Data set [27] has as its system Burkholderia thailandensis. The data set is described as follows: Antimicrobial activity against Burkholderia thailandensis by broth microdilution method. Format: functional.
Data set [28] has as its system Priestia megaterium. The data set is described as follows: Antimicrobial activity against Bacillus megaterium clinical isolate by broth microdilution method. Format: functional.
The subject of data set [29] is Staphylococcus aureus. The data set is described as follows: Antimicrobial activity against Staphylococcus aureus by broth microdilution method. Format: functional. The essentials:
as §2

The nature of data set [30]: Cytotoxicity against human HeLa cells after 3 days by MTS assay in presence of 10% fetal calf serum. Format: cell-based. In general terms: Tetrazolium assays rely on reduction of a dye to a coloured formazan, in cell work by metabolically active cells.
The subject of data set [31] is Bacillus anthracis. The data set is described as follows: microbe, parasite or virus in culture. The settings on record: Ames. The source holds these as a separate data set.
In data set [32] the test system is Mycolicibacterium smegmatis. The data set is described as follows: Antimicrobial activity against Mycobacterium smegmatis 700009 by broth microdilution method. Type of data set: functional. The essentials:
as §2

Data set [33] concerns Pseudomonas aeruginosa. The data set is described as follows: Antimicrobial activity against Pseudomonas aeruginosa PAO1 by broth microdilution method. Format: functional. The essentials:
as §2

The subject of data set [34] is Bacillus anthracis. The experiment in a line: Inhibition of spore germination in Bacillus anthracis Sterne spores at MIC after 4 hrs. Format: functional, organism-based.
For data set [35], the system named is Bacillus anthracis. The experiment in a line: Protection against Bacillus anthracis Sterne spores induced cell death in mouse J774A1 cells assessed as dead cells at 10 uM by Sytox green dye staining assay relative to untreated control. Format: functional, J774.A1.
Data set [36] concerns Bacillus anthracis. The data set is described as follows: Antimicrobial activity against Bacillus anthracis Ames by broth microdilution method in presence of 10% fetal calf serum. Format: functional.
Data set [37] relates to Bacillus subtilis. The experiment in a line: Antimicrobial activity against Bacillus subtilis clinical isolate by broth microdilution method. Type of data set: functional.
Data set [38] relates to Bacillus pumilus. The experiment in a line: Antimicrobial activity against Bacillus pumilus clinical isolate by broth microdilution method. Format: functional. The essentials:
as §2

Data set [39] has as its system Bacillus anthracis. The data set is described as follows: Protection against Bacillus anthracis Sterne spores induced cell death in mouse J774A1 cells assessed as live viable cells at 10 uM by Sytox green dye staining assay relative to untreated control. Type of data set: functional, J774.A1.

`O=C(N[C@H](CO)[C@H](O)c1ccc([N+](=O)[O-])cc1)C(Cl)Cl`: the inhibition result in [1], in data set [2], in [3] and in data set [4] was “Active” each time.

For the compound `c1cc2cc(-c3ccc4cc(C5=NCCN5)[nH]c4c3)[nH]c2cc1C1=NCCN1`, the MIC in [5] came out at 1.1 µg/mL (≈ 2.99 µM); in data set [6], 0.2 µg/mL (≈ 0.543 µM); in data set [7], 0.3 µg/mL (≈ 0.814 µM); in [8], 0.3 µg/mL (≈ 0.814 µM); in [9] it was 1.1 µg/mL (≈ 2.99 µM); in [10], 0.2 µg/mL (≈ 0.543 µM). For the same compound, the MIC in data set [11] is 2.2 µg/mL (≈ 5.97 µM); in data set [12] it was 0.3 µg/mL (≈ 0.814 µM); in data set [13], 1.8 µg/mL (≈ 4.89 µM); in data set [14], 2.2 µg/mL (≈ 5.97 µM); in data set [15], 7.4 µg/mL (≈ 20.1 µM); in data set [16] it was 4.4 µg/mL (≈ 11.9 µM). Moreover, the MIC in [17] was determined as 1.1 µg/mL (≈ 2.99 µM); in data set [18] it was 0.6 µg/mL (≈ 1.63 µM); in data set [19], 0.5 µg/mL (≈ 1.36 µM); in data set [20], 0.4 µg/mL (≈ 1.09 µM); in [21], 0.3 µg/mL (≈ 0.814 µM); in data set [22], 0.6 µg/mL (≈ 1.63 µM). The MIC in data set [23] was 2.2 µg/mL (≈ 5.97 µM); in data set [25], < 0.1 µg/mL; in [26] it was 1.8 µg/mL (≈ 4.89 µM); in data set [27], 18 µg/mL (≈ 48.9 µM); in [28], 0.6 µg/mL (≈ 1.63 µM); in [29], 1.1 µg/mL (≈ 2.99 µM). For the same compound, the MIC in data set [31] was found to be 0.3 µg/mL (≈ 0.814 µM); in data set [32], 0.3 µg/mL (≈ 0.814 µM); in [33], 25 µg/mL (≈ 67.9 µM); in data set [36], 0.3 µg/mL; in data set [37] it was 0.6 µg/mL (≈ 1.63 µM); in data set [38] it was 0.1 µg/mL (≈ 0.271 µM). For the same compound, the “inhibition (INH)” value in data set [1] and in [3] was 40% in each case. The results for the MBC in [9], in data set [22] and in [31] were 2.2 µg/mL (≈ 5.97 µM), 1.1 µg/mL (≈ 2.99 µM) and 0.5 µg/mL (≈ 1.36 µM), respectively. In addition, in data set [2], the inhibition result is “Active”. The results for the Activity result in data set [24], in data set [35] and in data set [39] were “Non-toxic”, 11% and 89%, respectively. Moreover, the CC50 (in general, the concentration giving 50% cytotoxicity) at 72 h in data set [30] was 33 µg/mL. The inhibition result in data set [34] is “inactive”.

`CO[C@H]1/C=C/O[C@@]2(C)Oc3c(C)c(O)c4c(O)c(c(/C=N/N5CCN(C)CC5)c(O)c4c3C2=O)NC(=O)/C(C)=C\C=C\[C@H](C)[C@H](O)[C@@H](C)[C@@H](O)[C@@H](C)[C@H](OC(C)=O)[C@@H]1C`: the inhibition result in [1], in [2], in data set [3] and in data set [4] was “Active” each time.

The values are drawn from ChEMBL document CHEMBL1687745 (Antimicrob Agents Chemother, 2009).
